pIC50: −log10 of the molar value. “Also recorded” adds a separate entry of the source.
Experiments:
purified RyR2 = purified RyR2 (Ovis aries, UniProt A0ACI6RLQ3); experiment: Single-channel recordings of purified RyR2 in planar lipid bilayers; format: biochemical, sheep
[1] = test system: RyR2 macromolecular complex (sheep cardiac SR); experiment: 3H-Ryanodine binding to cardiac SR vesicles
How it was run: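 Sheep cardiac SR vesicles (0.5mg/ml) incubated to equilibrium for 3hrs at 37°C in 20mM HEPES pH 7.4, 250mM KCl, 50µM CaCl2, 2nM 3H-ryanodine plus 13nM unlabeled ryanodine, ± test compound. Non-specific binding (200nM ryanodine, 4mM EGTA) subtracted. Quenched by rapid filtration. Ca2+-dependence run across free Ca2+ levels set with EGTA. Data as mean ± SEM.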

R176Q myocytes = experiment: Ca2+ transient amplitude induced by 1-Hz field stimulation, R176Q myocytes; format: cell-based, mouse; settings: 500nM, vehicle 2.4 ± 0.1
[2] = test system: ventricular myocytes of WT mice; experiment: Ca2+ transient amplitude induced by 1-Hz field stimulation, WT myocytes; format: cell-based, mouse; settings: 500nM, vehicle 2.6 ± 0.2
[3] = test system: ventricular myocytes from R176Q mice; experiment: Ca2+ spark frequency; format: cell-based, mouse
How it was run: (§1)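 Isolated mouse ventricular myocytes were loaded with Fluo-4-AM (2µM) and stimulated with 100nM isoproterenol to raise spontaneous sparks. Cells were exposed to vehicle or test compound for 2hrs, then sparks were imaged by confocal microscopy and spark frequency computed. For R176Q cells, a 0.5nM–5µM dose series was fitted sigmoidally for IC50 (n=6–10 cells per group, 3 mice).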

R176Q mice [4] = experiment: ECG parameters after injection; format: in vivo, mouse
How it was run: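 RyR2-R176Q/+ mice aged 2–3 months were anesthetised with 1.5% isoflurane in 95% O2. Six-lead surface ECG and intracardiac electrograms were recorded simultaneously, at baseline and with or without intraperitoneal test compound.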

WT myocytes = experiment: Ca2+ spark frequency; format: cell-based, mouse; settings: 500nM
How it was run: as §1

R176Q mice [5] = experiment: Inducible VT by extrastimuli pacing after epinephrine and caffeine; format: in vivo, mouse; settings: 2.5µg/kg i.p. 15 minutes prior to pacing, vehicle 8 of 11
How it was run: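 Adult (2–3-month) R176Q mice under 1.5% isoflurane in 95% O2 had surface ECG and intracardiac electrograms recorded. Epinephrine (2mg/kg) and caffeine (120mg/kg) were given i.p., then extrastimulus pacing tested VT inducibility, with or without i.p. test compound. Incidence was scored as mice with VT per group.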

[6] = IC50, single-channel, purified RyR2 without CaM, 25µM cis-Ca2+
[7] = −Log([IC50], M), single-channel, purified RyR2 without CaM, 25µM cis-Ca2+

SMILES | pIC50 (purified RyR2; [6]) | channel activity at concentrations above 100nM (purified RyR2; purified RyR2 without CaM) | pIC50 (purified RyR2; [7]) | inhibition of channel activity (purified RyR2; purified RyR2, all concentrations tested (10nM-100µM)) | effect on equilibrium 3H-ryanodine binding ([1]; equilibrium binding, sheep cardiac SR) | Ca2+ transient amplitude (R176Q myocytes) [F/Fo] | Ca2+ transient amplitude [2] [F/Fo] | reduction of CaSF compared to vehicle ([3]; 500nM) | pIC50 ([3]; CaSF inhibition, 2hrs exposure) | effect on ECG parameters (RR, HR, PR, QRS, QTc) (R176Q mice [4]) | effect on CaSF (WT myocytes) | pIC50 (purified RyR2; IC50, single-channel, purified RyR2 + 100nM CaM) | pIC50 (purified RyR2; IC50, single-channel, purified RyR2 + 1μM CaM) | reduction in potency (IC50 higher) vs CaM-free purified RyR2 (purified RyR2; cardiac SR or purified RyR2 supplemented with 100nM or 1µM CaM) [fold] | pIC50 (purified RyR2; −Log([IC50], M), single-channel, purified RyR2 + 100nM CaM) | pIC50 (purified RyR2; −Log([IC50], M), single-channel, purified RyR2 + 1μM CaM) | incidence of inducible VT (R176Q mice [5]) | concentration required for inhibition of equilibrium 3H-ryanodine binding ([1]; equilibrium binding over 3 hours) [µM] | shift of the Ca2+-dependence of 3H-ryanodine binding ([1]; therapeutic concentrations)
CCCCNc1ccc(C(=O)O)c(OC)c1 [Compound 2, 4-(butylamino)-2-methoxybenzoic acid] | 8.02 | completely inhibited | 8.02 |  |  |  |  |  |  |  |  |  |  |  |  |  |  |  | 
CCN(CC)CCO [Compound 3, 2-(diethylamino)-ethanol, reference compound] |  |  |  | did not inhibit | no effect |  |  |  |  |  |  |  |  |  |  |  |  |  | 
CCCCNc1ccc(C(=O)OCCN(CC)CC)c(OC)c1 [EL20, 2-(diethylamino)ethyl 4-(butylamino)-2-methoxybenzoate] | 8.09 | completely inhibited | 8.09 |  |  | 2.8 ± 0.3 | 2.7 ± 0.2 | ~ 70% | 7.45 | did not alter any ECG parameters; also recorded: not affected | did not significantly alter | 5.73 | 5.45 | 200 to 1000 | 5.73 | 5.45 | 1 of 7 and significantly reduced | > 10 | did not shift

Source: publication PMC5879004 (Heart rhythm, 2017)
